Measured values published in ChEMBL document CHEMBL4342410, “Design and Discovery of N-(3-(2-(2-Hydroxyethoxy)-6-morpholinopyridin-4-yl)-4-methylphenyl)-2-(trifluoromethyl)isonicotinamide, a Selective, Efficacious, and Well-Tolerated RAF Inhibitor Targeting RAS Mutant Cancers: The Path to the Clinic” (J Med Chem, 2020).
≈ marks a conversion by molar mass, not a printed value. Calls of active or inactive are those of the source. The rule behind the calls is not given here.

Columns and labels:
[1] = Drug level in dog hepatocytes treated with RAF709 at 10 uM measured after 3 hrs by LC-MS/MS analysis; assay type: ADME, cell-based, Canis lupus familiaris, Hepatocyte
[2] = Solubility of compound in pH 6.8 Cl-free PBS buffer by shake-flask assay; assay type: physicochemical
Summary of the method: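 Shake-flask solubility measured in chloride-free PBS at pH 6.8.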

[3] = Apparent permeability across apical to basolateral side in human Caco2 cells at pH 7.4 by LC/MS/MS analysis; assay type: ADME, cell-based; settings: Caco-2, pH 7.4
[4] = Drug level in human hepatocytes treated with RAF709 at 10 uM measured after 3 hrs by LC-MS/MS analysis; assay type: ADME, cell-based, Hepatocyte
[5] = Drug level in rat hepatocytes treated with RAF709 at 10 uM measured after 3 hrs by LC-MS/MS analysis; assay type: ADME, cell-based, Hepatocyte
[6] = Apparent permeability across basolateral to apical side in human Caco2 cells at pH 7.4 by LC/MS/MS analysis; assay type: ADME, cell-based; settings: Caco-2, pH 7.4
[7] = system: Calu-6; test: Antiproliferative activity against human Calu6 cells harboring KRAS Q61K mutant assessed as reduction in cell viability after 72 hrs by CellTiter-Glo assay; assay type: functional, cell-based; settings: Calu-6, 72 h
[8] = Intrinsic clearance in human liver microsomes; assay type: ADME, Microsome; settings: read-out: CLH
[9] = target: RAF proto-oncogene serine/threonine-protein kinase (Homo sapiens, UniProt P04049, Y340E/Y341E); test: Inhibition of CRAF Y340E/Y341E mutant (unknown origin) using human MEK1 K97R mutant as substrate pretreated for 30 mins followed by substrate addition measured after 40 mins by alphascreen assay
[10] = target: T1, RAF proto-oncogene serine/threonine-protein kinase (Homo sapiens, UniProt P04049); test: Inhibition of CRAF in human Calu6 cells assessed as reduction MEK phosphorylation measured after 1 hr by sandwich ELISA; assay type: cell-based
[11] = target: Cytochrome P450 3A4 (Homo sapiens, UniProt P08684); test: Time dependent inhibition of CYP3A4 in human liver microsomes assessed as inactivation rate constant at 10 uM using midazolam as substrate incubated prior to substrate addition and measured after 6 mins in presence of NADPH; assay type: ADME; settings: 0.1 h
Summary of the method: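 Human liver microsomes (0.5 mg/mL) preincubated with test compound at 10 µM and 1 mM NADPH in phosphate buffer at 37 °C for 0, 5, 15 and 30 min. Mixture then diluted 20-fold and incubated with midazolam (20 µM) at 37 °C for 6 min to measure residual CYP3A4 activity. kobs taken as the initial rate of decline of activity versus preincubation time.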

[12] = Drug metabolism in human hepatocytes assessed as amide hydrolysis at 10 uM measured after 3 hrs by LC-MS/MS analysis; assay type: ADME, cell-based, Hepatocyte
[13] = Stability in rat hepatocytes assessed as parent compound remaining at 10 uM measured after 3 hrs by LC-MS/MS analysis; assay type: ADME, cell-based, Hepatocyte
[14] = Drug metabolism in rat hepatocytes assessed as amide hydrolysis at 10 uM measured after 3 hrs by LC-MS/MS analysis; assay type: ADME, cell-based, Hepatocyte
[15] = Stability in dog hepatocytes assessed as parent compound remaining at 10 uM measured after 3 hrs by LC-MS/MS analysis; assay type: ADME, cell-based, Canis lupus familiaris, Hepatocyte; settings: read-out: Stability
[16] = Stability in human hepatocytes assessed as parent compound remaining at 10 uM measured after 3 hrs by LC-MS/MS analysis; assay type: ADME, cell-based, Hepatocyte; settings: read-out: Stability
[17] = Stimulation of BRAF-CRAF dimerization in human HCT116 cells measured after 2 hrs by NanoBit luciferase complementation assay; assay type: cell-based
[18] = target: T1, RAF proto-oncogene serine/threonine-protein kinase; test: Inhibition of CRAF in human Calu6 cells assessed as reduction MEK phosphorylation up to 24 uM measured after 1 hr by sandwich ELISA; assay type: cell-based
[19] = target: T1, RAF proto-oncogene serine/threonine-protein kinase; test: Activation of CRAF in human Calu6 cells assessed as induction of MEK phosphorylation at 3 uM measured after 1 hr by sandwich ELISA; assay type: cell-based

T1 sequence (P04049 whole entry): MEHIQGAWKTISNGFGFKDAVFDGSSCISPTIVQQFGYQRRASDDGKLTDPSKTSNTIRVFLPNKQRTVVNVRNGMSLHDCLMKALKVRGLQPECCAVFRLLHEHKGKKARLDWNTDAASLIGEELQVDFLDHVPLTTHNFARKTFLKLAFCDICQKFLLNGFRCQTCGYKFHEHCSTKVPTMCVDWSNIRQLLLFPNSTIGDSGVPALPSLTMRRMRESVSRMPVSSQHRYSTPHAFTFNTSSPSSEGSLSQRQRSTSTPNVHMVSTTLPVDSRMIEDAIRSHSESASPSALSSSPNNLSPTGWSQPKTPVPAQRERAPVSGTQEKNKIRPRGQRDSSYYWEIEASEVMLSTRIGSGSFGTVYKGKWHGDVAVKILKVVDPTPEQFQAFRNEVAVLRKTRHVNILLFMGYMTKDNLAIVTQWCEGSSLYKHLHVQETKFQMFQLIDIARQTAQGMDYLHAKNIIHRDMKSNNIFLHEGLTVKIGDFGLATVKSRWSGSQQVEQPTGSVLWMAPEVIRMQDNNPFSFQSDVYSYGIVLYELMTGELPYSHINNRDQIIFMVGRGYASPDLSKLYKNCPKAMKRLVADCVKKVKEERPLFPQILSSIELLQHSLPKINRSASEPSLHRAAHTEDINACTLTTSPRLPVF
Chain of RAF proto-oncogene serine/threonine-protein kinase (Homo sapiens, UniProt P04049, Y340E/Y341E) (P04049 whole entry Y340E/Y341E): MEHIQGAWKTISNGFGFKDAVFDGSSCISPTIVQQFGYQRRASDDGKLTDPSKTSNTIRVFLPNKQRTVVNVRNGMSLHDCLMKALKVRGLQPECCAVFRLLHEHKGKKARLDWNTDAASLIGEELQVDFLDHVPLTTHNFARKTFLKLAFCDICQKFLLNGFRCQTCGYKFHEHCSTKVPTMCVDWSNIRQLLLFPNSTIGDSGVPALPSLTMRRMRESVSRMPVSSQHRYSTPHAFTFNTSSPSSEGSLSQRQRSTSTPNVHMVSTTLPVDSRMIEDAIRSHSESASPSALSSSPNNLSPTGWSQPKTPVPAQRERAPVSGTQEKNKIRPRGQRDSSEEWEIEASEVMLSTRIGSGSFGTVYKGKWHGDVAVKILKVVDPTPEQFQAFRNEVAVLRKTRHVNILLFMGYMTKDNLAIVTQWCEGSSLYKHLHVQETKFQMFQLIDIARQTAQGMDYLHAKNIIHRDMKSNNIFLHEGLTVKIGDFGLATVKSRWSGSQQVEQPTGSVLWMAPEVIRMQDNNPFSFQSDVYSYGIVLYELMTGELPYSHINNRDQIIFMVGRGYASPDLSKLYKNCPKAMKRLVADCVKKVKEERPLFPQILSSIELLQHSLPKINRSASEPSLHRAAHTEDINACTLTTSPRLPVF
Chain of Cytochrome P450 3A4 (P08684 whole entry): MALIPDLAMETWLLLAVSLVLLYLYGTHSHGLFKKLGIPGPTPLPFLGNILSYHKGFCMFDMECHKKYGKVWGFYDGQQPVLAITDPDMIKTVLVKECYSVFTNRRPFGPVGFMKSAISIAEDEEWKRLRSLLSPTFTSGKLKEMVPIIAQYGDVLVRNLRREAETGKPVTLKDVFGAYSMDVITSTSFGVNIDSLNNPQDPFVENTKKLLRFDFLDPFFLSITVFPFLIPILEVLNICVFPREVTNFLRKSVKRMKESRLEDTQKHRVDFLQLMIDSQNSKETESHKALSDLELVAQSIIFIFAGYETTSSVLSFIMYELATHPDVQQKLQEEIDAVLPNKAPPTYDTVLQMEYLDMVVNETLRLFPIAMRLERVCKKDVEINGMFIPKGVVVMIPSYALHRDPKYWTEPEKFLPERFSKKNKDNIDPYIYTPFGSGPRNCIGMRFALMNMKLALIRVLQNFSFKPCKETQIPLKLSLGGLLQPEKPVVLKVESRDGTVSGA

Row | SMILES | Drug uptake [1] | solubility thermodynamic [2] [µM] | Papp A→B [3] [×10⁻⁶ cm/s] | Drug uptake [4] | Drug uptake [5] | Papp B→A [6] [×10⁻⁶ cm/s] | EC50 [7] [nM] | microsomal CLint [8] [µL/min/mg] | EC50 [10] [nM] | also measured
1 | Cc1ncc(NC(=O)c2cccc(C(F)(F)F)c2)cc1-c1c[nH]c(=O)c(N2CCOCC2)c1 | Active | 55 (≈ 25.2 µg/mL) | 0.3 | Active | Active | 43 | 3910 | 9.4 | – | –
2 | Cc1ncc(N)cc1-c1cnc(OC2CCOCC2)c(N2CCOCC2)c1 | Active | – | – | Active | Active | – | – | – | – | –
3 | Cc1ncc(NC(=O)c2cccc(C(F)(F)F)c2)cc1-c1cnc(OC(CCO)CCO)c(N2CCOCC2)c1 | Active | – | – | Active | Active | – | – | – | – | –
4 | CO[C@H]1COCC[C@@H]1Oc1ncc(-c2cc(NC(=O)c3cccc(C(F)(F)F)c3)cnc2C)cc1N1CCOCC1 | – | 43 (≈ 24.6 µg/mL) | – | – | – | – | 1760 | 302 | 21 | IC50 [9]: 1.7 nM
5 | Cc1ccc(NC(=O)c2cccc(C(F)(F)F)c2)cc1-c1cc(N2CCOCC2)nc(NCCO)n1 | – | 2.1 (≈ 1.05 µg/mL) | 8 | – | – | 30 | 160 | 48 | 61 | IC50 [9]: 0.2 nM
6 | Cc1ncc(NC(=O)c2ccnc(C(C)(F)F)c2)cc1-c1cc(NCCO)nc(N2CCOCC2)c1 | – | 730 (≈ 364 µg/mL) | 3 | – | – | 34 | 6220 | 10.4 | 27 | IC50 [9]: 0.7 nM; K [11]: 0.035 min⁻¹
7 | Cc1ccc(NC(=O)c2ccnc(C(F)(F)F)c2)cc1-c1cc(NCCO)nc(N2CCOCC2)c1 | – | 36.3 (≈ 18.2 µg/mL) | 5 | – | – | 53 | 510 | 20.5 | 8 | IC50 [9]: 0.6 nM; K [11]: 0.035 min⁻¹
8 | Cc1ncc(NC(=O)c2cccc(C(F)(F)F)c2)cc1-c1cnc(OC2CCOCC2)c(N2CCOCC2)c1 | – | – | – | – | – | – | – | 94 | – | Drug metabolism [12]: < 1%; Stability [13]: 36%; Drug metabolism [14]: 20%; remaining at 3 h, 10 µM [15]: 74%; remaining at 3 h, 10 µM [16]: 44%
9 | Cc1ncc(NC(N)=O)cc1-c1cnc(OC2CCOCC2)c(N2CCOCC2)c1 | Active | – | – | Active | Active | – | – | – | – | –
10 | Cc1ccc(NC(=O)c2cccc(C(F)(F)F)c2)cc1-c1cc(N2CCOCC2)ncn1 | – | 13 (≈ 5.75 µg/mL) | – | – | – | 41 | 5280 | 43.3 | – | –
11 | [2H]C1(Oc2ncc(-c3cc(NC(=O)c4cccc(C(F)(F)F)c4)cnc3C)cc2N2CCOCC2)CCOCC1 | – | 104 (≈ 56.5 µg/mL) | – | – | – | – | 400 | 88 | – | –
12 | Cc1ncc(NC(=O)c2cccc(C(F)(F)F)c2)cc1-c1cc(N2CCOCC2)c(OC2CCOCC2)nn1 | – | 59.6 (≈ 32.4 µg/mL) | 4.4 | – | – | 51 | 880 | 7.7 | 8 | –
13 | Cc1ncc(NC(=O)c2cccc(C(F)(F)F)c2)cc1-c1cnc(O[C@H]2CCOC[C@H]2F)c(N2CCOCC2)c1 | – | 25 (≈ 14 µg/mL) | 16 | – | – | 20 | 340 | 65.5 | – | –
14 | Cc1ccc(NC(=O)c2ccnc(C(C)(C)C#N)c2)cc1-c1cc(N2CCOCC2)c(=O)n(C)n1 | – | 33.9 (≈ 16 µg/mL) | 6.3 | – | – | 49 | 1350 | 15.5 | 52 | –
15 | CC(C)(C)c1nc(-c2cccc(NS(=O)(=O)c3c(F)cccc3F)c2F)c(-c2ccnc(N)n2)s1 [DABRAFENIB] | – | – | – | – | – | – | – | – | – | EC50 [17]: Not Active; inhibition [18]: inactive; Activity [19]: Active
16 | Cc1ncc(NC(=O)c2cccc(C(F)(F)F)c2)cc1-c1cnc(OC2CCOCC2)c(N(CCO)CCO)c1 | Active | – | – | Active | Active | – | – | – | – | –
